For eleven compounds, Activity results are on record in ChEMBL document CHEMBL1156228 (2010).

Assay [1] is described as follows: Antioxidant activity assessed as superoxide radical-scavenging activity at 1 mM by EPR spectroscopy. The format is functional. An outline of the steps:
(§1)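 Superoxide generated by xanthine (0.2 mM) plus xanthine oxidase (0.02 U/ml) in PBS pH 7.4 containing DEPMPO spin trap (1 mM) and DTPA (0.1 mM), with or without derivative. The DEPMPO-OOH adduct was measured by EPR and double-integrated. Signal is expressed as percent of the level without derivative.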

Assay [2] is described as follows: Antioxidant activity assessed as peroxyl radical-scavenging activity at 1 mM by EPR spectroscopy. The format is functional. The method in brief:
(§2)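 Alkylperoxyl radicals generated by thermolysis of 2,2-azobis-2-amidinopropane dihydrochloride (25 mM) in aerobic PBS at 37°C. EPR run in PBS pH 7.4 with DEPMPO (1 mM) and DTPA (0.1 mM), with or without derivative. The DEPMPO-OOR adduct was quantified by double integration and expressed as percent of the untreated level.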

The next assay deals with CHO. Briefly: Antioxidant activity in CHO cells assessed as protection from H2O2-induced toxicity at 50 uM pretreated for 2 hrs before H2O2 challenge measured after 1 hr by MTT assay. The format is functional, Cricetulus griseus. An outline of the steps: (§3)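 Cells grown to 80% confluence at 37°C in 5% CO2, trypsinized and seeded at about 7,000 cells/well. After 24–48 h they were exposed to derivative for 2 h, then to H2O2 at 1 mM for 1 h. Viability was read by MTT-to-formazan conversion, with at least 6 repeats.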

Assay [3] can be described thus: Antioxidant activity in HSMC assessed as protection from H2O2-induced toxicity at 50 uM pretreated for 2 hrs before H2O2 challenge measured after 1 hr by MTT assay. The format is functional, Homo sapiens. The method in brief:
as §3

A short description of assay [4]: Antioxidant activity assessed as superoxide radical-scavenging activity at 100 uM by EPR spectroscopy. The format is functional. An outline of the steps: as §1
Assay [5] can be described thus: Antioxidant activity assessed as peroxyl radical-scavenging activity at 100 uM by EPR spectroscopy. The format is functional. The method in brief: as §2

Values joined by “and” are separate entries in the source; they are usually repeats but may differ in a detail not shown here. Equal entries are not always repeated.

With `COc1ccc(CCN(C)CCCC(CNC(=O)C2=CC(C)(C)N(C)C2(C)C)(c2ccc(OC)c(OC)c2)C(C)C)cc1OC` (centres undefined), the Activity in assay [1] is 60.7%; in assay [2] it was 89.8%; in the assay with CHO, 55.5%; in assay [3], 48.7%.
For the compound `COc1ccc(CCN(C)CCCC(CNC(=O)C2CC(C)(C)N(O)C(C)(C)C2)(c2ccc(OC)c(OC)c2)C(C)C)cc1OC` (centres undefined), the Activity in assay [4] turned out to be 76.5%; in assay [1], 100%; in assay [2], 90.1%; in the assay with CHO, 50.3%; in assay [3], 40.2%.
On to `COc1ccc(CCN(C)CCCC(CNC(=O)C2=C(C)C(C)(C)N(O)C2(C)C)(c2ccc(OC)c(OC)c2)C(C)C)cc1OC` (centres undefined), for which the Activity in assay [4] stood at 78.2%; in assay [1], 100%; in assay [2] it was 100%; in assay [5], 100%; in the assay with CHO, 60%; in assay [3] it was 39.7%.
For `COc1ccc(CCN(C)CCCC(CNCC2=CC(C)(C)N(O)C2(C)C)(c2ccc(OC)c(OC)c2)C(C)C)cc1OC` (centres undefined), the Activity in assay [4] turned out to be 88.5%; in assay [1] it was 100%; in assay [2] it was 100%; in assay [5], 92.9%; with CHO, 63.6%; in assay [3] it was 43.3%.
For the compound `COc1ccc(CCN(C)CCCC(CNC(=O)C2=CC(C)(C)N(O)C2(C)C)(c2ccc(OC)c(OC)c2)C(C)C)cc1OC` (centres undefined), the Activity in assay [1] came to 55.2%; in assay [2], 14.9%; with CHO, 48.9%; in assay [3] it was 59.1%.
In the case of `COc1ccc(CCN(C)CCCC(CNC(=O)C2CC(C)(C)N(O)C2(C)C)(c2ccc(OC)c(OC)c2)C(C)C)cc1OC` (centres undefined), the Activity in assay [4] was found to be 84.2%; in assay [1], 100%; in assay [2], 100%; in assay [5], 98%; in the assay with CHO it was 62.1%; in assay [3] it was 40.2%.
With `COc1ccc(CCN(C)CCC[C@@](CNC(=O)C2=CC(C)(C)N(O)C(C)(C)C2)(c2ccc(OC)c(OC)c2)C(C)C)cc1OC`, the Activity in assay [4] came to 66.5%; in assay [1] it was 100%; in assay [2], 100%; in assay [5], 91.4%; in the assay with CHO, 46.1%; in assay [3], 33.1%.
With `COc1ccc(CCN(C)CCCC(CNC(=O)C2=CC(C)(C)NC2(C)C)(c2ccc(OC)c(OC)c2)C(C)C)cc1OC` (centres undefined), the Activity in assay [1] was 34.9%; in assay [2], 84.1%; in the assay on CHO, 53.5%; in assay [3], 53.7%.
In the case of `COc1ccc(CCN(C)CCCC(CNC(=O)C2=C(c3ccccc3)C(C)(C)N(O)C2(C)C)(c2ccc(OC)c(OC)c2)C(C)C)cc1OC` (centres undefined), the Activity in assay [4] is 79.3%; in assay [1], 100%; in assay [2] it was 100%; in assay [5], 86.1%; in the assay on CHO it was 68.3%; in assay [3] it was 47.5%.
Take `COc1ccc(CCN(C)CCCC(CNCC2=CC(C)(C)NC2(C)C)(c2ccc(OC)c(OC)c2)C(C)C)cc1OC` (centres undefined): the Activity in assay [4] is 73.8%; in assay [1], 100%; in assay [2] it was 100%; in assay [5], 89.8%; in the assay on CHO, 71.2%; in assay [3], 39.1%.
Take `COc1ccc(CCN(C)CCCC(CNC(=O)CC2(C)CCC(C)(C)N2O)(c2ccc(OC)c(OC)c2)C(C)C)cc1OC` (centres undefined): the Activity in assay [4] is 70.7% and 78.1%; in assay [1] it was 100%; in assay [2], 100%; in assay [5], 89.2%; with CHO it was 54%; in assay [3], 44%.
